miR122 inh: miR-122 Renilla sensor signal increase in Huh7, primary screen, miR-122 inhibitor project, cell-based, single point, plate reader. Huh7 miR-122 Renilla luciferase sensor, 48 h; neutral wells = 0, positive control = 100. activation (reporter increase), % at 12.5 µM. hit rate 0.3% among 340,000. AID 602342, 2012;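 active = mean replicate activation score at least 90 and every replicate individually at or above 90; inconclusive = only one of the two criteria met; inactive = neither criterion met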;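 also: higher luciferase means less miR-122 activity so hits act as miR-122 inhibitors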
E-selectin induc: E-selectin induction in HUVECs, primary screen, imaging, HUVEC, immunofluorescence imaging, single point. hit rate 0.37% among 260,000. P16581. activation, % at 7.58 µM. AID 686992, 2013. normalized: neutral wells 0, TNF-alpha wells 100;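 active = mean E-selectin-positive cell signal at least 10% of the positive control, reached in at least 60% of replicates, without over 20% cell loss; inconclusive = no rule given, readout overlaps actives, possibly toxicity-flagged; inactive = the rest, including those meeting only one limit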
Target sequence (P16581 whole entry, looked up): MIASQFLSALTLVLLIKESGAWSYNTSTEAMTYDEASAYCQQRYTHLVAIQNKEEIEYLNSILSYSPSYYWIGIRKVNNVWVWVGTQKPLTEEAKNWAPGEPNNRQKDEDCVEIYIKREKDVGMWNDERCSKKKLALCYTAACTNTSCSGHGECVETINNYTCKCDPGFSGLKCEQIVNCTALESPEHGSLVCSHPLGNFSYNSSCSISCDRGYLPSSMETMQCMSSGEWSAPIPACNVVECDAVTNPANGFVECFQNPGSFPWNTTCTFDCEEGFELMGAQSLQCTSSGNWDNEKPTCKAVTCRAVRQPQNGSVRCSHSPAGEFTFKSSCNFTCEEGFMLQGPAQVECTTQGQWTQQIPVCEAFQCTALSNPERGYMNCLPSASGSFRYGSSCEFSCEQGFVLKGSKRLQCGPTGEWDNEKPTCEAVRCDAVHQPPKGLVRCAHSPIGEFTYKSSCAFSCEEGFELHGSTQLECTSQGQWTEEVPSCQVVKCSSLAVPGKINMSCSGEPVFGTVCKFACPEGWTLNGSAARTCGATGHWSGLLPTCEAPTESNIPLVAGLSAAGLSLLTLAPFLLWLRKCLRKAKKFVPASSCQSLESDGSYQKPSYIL
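material = human umbilical vein endothelial cells (HUVEC), E-selectin induction | quantity = 3,000 cells/well | medium = EGM-2 growth medium on 0.1% gelatin-coated wells | technique = immunofluorescence imaging | read-out basis = % PE-positive cells | control set = TNF-alpha positive control, DMSO neutral control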
Cneo AK release: Cryptococcus neoformans cell lysis inducers, primary screen, AK release luminescence, single concentration; C. neoformans lysis, adenylate kinase release luminescence, 4 h; normalised: neutral wells 0, clomiphene wells 100; lysis activity, % at 15 µM; hit rate 0.2% among 360,000;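 active = mean lysis activity across replicates of at least 80%, whatever share of replicates individually reach that level; inactive = mean lysis activity below 80%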
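Assay system: Cryptococcus neoformans yeast cells / Dosing: single-point compound dose / Timing: 4 h at 37 °C static, read 1 h later / Measured by: luminescence of released adenylate kinase using an AK detection reagent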
DENV2 CPE: inhibitors of DENV2 cytopathic effect, primary screen, cell-based, plate reader, single concentration | DENV2-infected cells, cytopathic effect rescue | hit rate 1.7% among 350,000 | CPE inhibition, % at 9.99 µM; in the data active = CPE inhibition above about 20%, passing the limit was not always enough; inconclusive = no clear call, values can overlap the other calls; tested in BHK-21 cells
Ecoli rRNA inh: reduced GFP signal of wild-type E. coli, primary screen, bacterial rRNA inhibitor project, GFP/RFP fluorescence, OD600, single point | hit rate 1.6% among 350,000 | GFP signal change (wild-type ribosome), % (no concentration beside the values) | AID 720706, 2013 | E. coli WT GFP vs humanized-ribosome RFP mutants, 24 h; active compounds read low; DMSO median 0, no signal -100;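 active = significant combined selectivity score with lowered wild-type GFP, culture density cut under 30%, mutant RFP and density less affected; inactive = any of these conditions unmet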
Each line names hits and unclear results; the compound was inactive in the other large screens. Rows were chosen to be rich in hits. Some 3.1% of all compounds tested hit in one or more screens of this group.

COc1ccc2nc(C)cc(SCC(=O)O)c2c1	none (no result: E-selectin induc, DENV2 CPE)
O=C(Nc1ccccc1)N1C[C@@H]2[C@H](c3ccccc31)[C@H](CO)N2C(=O)c1ccncc1	none
C/C(=N\O)c1cccc(Br)c1	Ecoli rRNA inh -25 (no result: miR122 inh, Cneo AK release)
O=C(NNC(=O)C1CCCCC1)c1ccc(Br)cc1	Ecoli rRNA inh -24 (no result: miR122 inh, Cneo AK release)
Cc1ccc(C)c(NC(=O)CN2C(=O)C3CC=CCC3C2=O)c1 (centres undefined)	DENV2 CPE 45
C[C@H]1CN([C@@H](C)CO)C(=O)Cc2cc(NC(=O)Nc3ccc4c(c3)OCO4)ccc2O[C@H]1CN(C)Cc1ccccc1	DENV2 CPE 46
Cc1noc(C)c1NC(=O)N(C)C[C@@H]1Oc2ccc(NS(=O)(=O)c3cccs3)cc2C(=O)N([C@@H](C)CO)C[C@H]1C	DENV2 CPE 38
Cc1ccc(S(=O)(=O)N(C)C[C@H]2OCCCC[C@H](C)Oc3ccc(NC(=O)Nc4ccc(C(F)(F)F)cc4)cc3C(=O)N([C@@H](C)CO)C[C@H]2C)cc1	none (no result: E-selectin induc)
NC(=O)C1CC(=O)N(Cc2ccc3c(c2)OCO3)C(=Nc2ccccc2)S1 (centres undefined)	Ecoli rRNA inh -18 (no result: miR122 inh, E-selectin induc)
C[C@@H]1CN([C@H](C)CO)C(=O)c2cc(NS(=O)(=O)c3cccs3)ccc2O[C@@H](C)CCCCO[C@H]1CN(C)Cc1ccc2c(c1)OCO2	DENV2 CPE 55
O=C(Nc1ccc(Oc2cccc(C(F)(F)F)c2)nc1)c1cccs1	Ecoli rRNA inh -43.5
CO[C@@H]1CN(C)C(=O)c2cc(NC(=O)CC(F)(F)F)ccc2OC[C@@H](C)N(C(=O)C2CCOCC2)C[C@H]1C	none (no result: DENV2 CPE)
O=C(O)C[C@@H]1C[C@@H]2c3cc(NC(=O)C4CCOCC4)ccc3O[C@@H]2[C@@H](CO)O1	none (no result: miR122 inh, E-selectin induc, Cneo AK release, DENV2 CPE)
O=C(C1=C[C@@H](c2ccc3c(c2)OCO3)C[C@@H](OCc2ccc(CO)cc2)O1)N1CCN(Cc2ccc3c(c2)OCO3)CC1	none (no result: miR122 inh, E-selectin induc, Ecoli rRNA inh)
CC(=O)N(C)C[C@H]1Oc2c(NS(C)(=O)=O)cccc2C(=O)N(C)C[C@@H]1C	none (no result: miR122 inh, E-selectin induc, Cneo AK release, DENV2 CPE)
CN(C)S(=O)(=O)n1cc(/C=C(\NC(=O)c2ccccc2)C(=O)NCCCn2ccnc2)c2ccccc21	none (no result: E-selectin induc)
C[C@H](CO)N1C[C@H](C)[C@H](CN(C)S(=O)(=O)c2cccs2)OCCCC[C@H](C)Oc2ccc(NC(=O)c3ccccc3)cc2C1=O	none
COc1ccc(-c2nc(C#N)c(N3CCCCCC3)o2)cc1OC	Ecoli rRNA inh -23 (no result: miR122 inh, E-selectin induc, Cneo AK release)
O=C(c1cc2c(c(-c3cccc(Br)c3)n1)[C@@H](CCO)NC2)N1CCCCC1	E-selectin induc 131.8 (no result: miR122 inh, Cneo AK release, DENV2 CPE)
COc1ccc2c3c([nH]c2c1)[C@@H](CO)N(C(=O)Nc1ccccc1F)CC31CCN(C(=O)C2CC2)CC1	none (no result: miR122 inh, Cneo AK release)
CCCNC(=O)C[C@@H]1C[C@H]2c3cc(NS(=O)(=O)c4cccc(OC)c4)ccc3O[C@H]2[C@@H](CO)O1	none
CC(C)NC(=O)Nc1ccc2c(c1)CC(=O)N([C@@H](C)CO)C[C@@H](C)[C@H](CN(C)Cc1ccncc1)O2	none
CCCc1nc2ccc(Br)cn2c1Cc1ccccc1	none
CNC[C@H]1Oc2c(NS(=O)(=O)c3ccc(C)cc3)cccc2C(=O)N([C@H](C)CO)C[C@@H]1C	none
O=C(NC(=S)Nc1ccc(S(=O)(=O)Nc2nccs2)cc1)c1ccccc1	none (no result: DENV2 CPE, Ecoli rRNA inh)
O=C(CSc1cnc2ccccc2n1)c1ccc(F)cc1	DENV2 CPE 32.6 (no result: E-selectin induc, Cneo AK release)
COc1cc(F)cc(-c2ccc3c(c2)c(-c2cccs2)c(-c2cc(OC)cc(OC)c2)n3C)c1	DENV2 CPE 77.8
C/C=C/c1ccc([C@@H]2[C@@H](CO)N(C(=O)C3CCCC3)C23CN(C(=O)NC(C)C)C3)cc1	none (no result: miR122 inh, Cneo AK release)
C[C@H](CO)N1C[C@H](C)[C@@H](CN(C)S(=O)(=O)c2cccs2)Oc2ccc(NC(=O)CCN3CCOCC3)cc2C1=O	E-selectin induc 63
O=C(C1CCCCC1)N1CC2(C1)[C@H](c1ccccc1)[C@H](CO)N2C(=O)c1cccnc1	DENV2 CPE 28 (no result: miR122 inh, Cneo AK release)
COc1ccc(OC)c(S(=O)(=O)NCc2cc(-c3ccccc3)no2)c1	none
COc1ccc2c3c(n(C)c2c1)[C@@H](CO)N(Cc1cc(F)ccc1F)CC31CN(C(=O)C2CC2)C1	DENV2 CPE 38 (no result: miR122 inh, Cneo AK release)
CC(C)NC(=O)N1[C@H](CO)[C@@H]2c3ccccc3N(C(=O)Nc3ccc(F)cc3)C[C@@H]21	none
COc1ccc(S(=O)(=O)N(C)C[C@H]2OCCCC[C@H](C)Oc3ccc(NC(=O)NC(C)C)cc3C(=O)N([C@H](C)CO)C[C@H]2C)cc1	none
COc1ccccc1-c1ccc2c(c1)O[C@H](CN(C)S(=O)(=O)c1ccc(F)cc1)[C@@H](C)CN([C@@H](C)CO)S2(=O)=O	DENV2 CPE inconclusive
C[C@@H]1CCCCO[C@@H](CN(C)S(=O)(=O)c2ccccc2)[C@@H](C)CN([C@H](C)CO)C(=O)c2cc(NC(=O)Nc3ccccc3)ccc2O1	DENV2 CPE 65 (no result: E-selectin induc)
COc1ccc2c3c([nH]c2c1)[C@H](CO)N(Cc1ccccc1)CC31CN(S(C)(=O)=O)C1	none (no result: miR122 inh, E-selectin induc, Cneo AK release, DENV2 CPE)
Cc1ccc(S(=O)(=O)Nc2ccc3c(c2)CC(=O)N([C@H](C)CO)C[C@@H](C)[C@@H](CN(C)C(=O)Nc2ccc(F)cc2)O3)cc1	DENV2 CPE 25
C[C@H](CO)N1C[C@H](C)[C@@H](CN(C)Cc2ccc(-c3ccccc3)cc2)Oc2ccc(NS(=O)(=O)c3ccc(Cl)cc3)cc2CC1=O	none (no result: Cneo AK release, DENV2 CPE)
C[C@@H]1CCCCO[C@@H](CN(C)C(=O)Cc2ccccc2)[C@H](C)CN([C@@H](C)CO)C(=O)c2cc(NS(=O)(=O)c3ccc(Cl)cc3)ccc2O1	none
S=C(NCC1CCCCC1)Nc1ccc(Oc2ccccc2)cc1	miR122 inh 117.5 (no result: Cneo AK release)
CCCNC(=O)c1cc2c(c(-c3cccc(-c4cccc(F)c4)c3)n1)[C@H](CCO)N([S@@](=O)C(C)(C)C)C2	none (no result: miR122 inh, E-selectin induc, Ecoli rRNA inh)
O=C(NC(=S)Nc1ccccn1)c1cncc(Br)c1	E-selectin induc 26.0 (no result: miR122 inh, Cneo AK release)
CCCC[C@@H]1CCCO[C@@](C(=O)NCc2ccccn2)(C(F)(F)F)C1	DENV2 CPE inconclusive
COc1ccc2ccccc2c1-c1sc(Nc2ccccc2)n[n+]1-c1ccc(F)cc1	DENV2 CPE 51.5 (no result: E-selectin induc)
O=S(=O)(N[C@@H]1CC[C@@H](CCn2cc(-c3ccccn3)nn2)O[C@H]1CO)c1cccc(Cl)c1	DENV2 CPE 37
C[C@@H]1CN([C@H](C)CO)C(=O)c2cc(NC(=O)Nc3ccc(F)cc3)ccc2O[C@@H](C)CCCCO[C@@H]1CN(C)S(=O)(=O)c1cccs1	DENV2 CPE 21
C[C@@H]1CN([C@@H](C)CO)C(=O)Cc2cc(NC(=O)Nc3ccc4c(c3)OCO4)ccc2O[C@H]1CN(C)C	E-selectin induc 384

Screens (PubChem BioAssay)
